Assay [1] relates to Mus musculus. Nature of the assay: (§1) In vivo evaluation of 30 day survival against P388 lymphocytic leukemia in CD2F1 male mice at dose 160 mg/kg; out of 6 mice. The class given is functional. In outline: (§2)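 CD2F1 (CDF1) male mice transplanted with 10⁶ P388 lymphocytic leukemia cells, then dosed intraperitoneally once daily for 9 days starting after the day of transplantation. Groups of 6 mice. Read-out is the number of mice alive at 30 days over the total per group.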

Assay [2] deals with Mus musculus. Put plainly: (§3) In vivo evaluation of 30 day survival against P388 lymphocytic leukemia in CD2F1 male mice at dose 80 mg/kg; out of 6 mice. In kind it is functional. The procedure, abridged:
as §2

Assay [3] has as its system Mus musculus. Nature of the assay: (§4) In vivo evaluation of percent increase in life span (ILS) against P388 lymphocytic leukemia in infected CD2F1 male mice and at 80 dose mg/kg. In kind it is functional. In outline: (§5)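 P388 lymphocytic leukemia (10⁶ cells) transplanted into male CD2F1 (CDF1) mice, with intraperitoneal treatment once daily for 9 days following the day of transplantation. Groups of 6. Survival days of treated (T) and control (C) mice were compared, and %ILS was calculated as [(T−C)/C]100.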

In assay [4] the test system is Mus musculus. Nature of the assay: In vivo evaluation of percent increase in life span (ILS) against P388 lymphocytic leukemia in infected CD2F1 male mice and at 160 dose mg/kg. In kind it is functional. The procedure, abridged:
as §5

Assay [5] has as its system Mus musculus. Put plainly: (§6) In vivo evaluation of 30 day survival against P388 lymphocytic leukemia in CD2F1 male mice at dose 15 mg/kg; out of 6 mice. The class given is functional. In outline:
as §2

The subject of assay [6] is Mus musculus. Put plainly: (§7) In vivo evaluation of 30 day survival against P388 lymphocytic leukemia in CD2F1 male mice at dose 20 mg/kg; out of 6 mice. In kind it is functional. The procedure, abridged: as §2
For assay [7], the system named is Mus musculus. Nature of the assay: In vivo evaluation of 30 day survival against P388 lymphocytic leukemia in CD2F1 male mice at dose 7.5 mg/kg; out of 6 mice. The class given is functional. The procedure, abridged: as §2
Assay [8] concerns Mus musculus. Described as §6. In kind it is functional. The procedure, abridged:
as §2
The source holds these as a separate data set.

Assay [9] concerns Mus musculus. Described as §7. In kind it is functional, organism-based. Set-up: dose 20 mg/kg. In outline:
as §2

For assay [10], the system named is Mus musculus. Nature of the assay: In vivo evaluation of percent increase in life span (ILS) against P388 lymphocytic leukemia in infected CD2F1 male mice and at 15 dose mg/kg. In kind it is functional. In outline:
as §5

The subject of assay [11] is Mus musculus. Nature of the assay: In vivo evaluation of percent increase in life span (ILS) against P388 lymphocytic leukemia in infected CD2F1 male mice and at 10 dose mg/kg. In kind it is functional. In outline:
as §5

For assay [12], the system named is Mus musculus. Put plainly: In vivo evaluation of percent increase in life span (ILS) against P388 lymphocytic leukemia in infected CD2F1 male mice and at 20 dose mg/kg. In kind it is functional. In outline:
as §5

The subject of assay [13] is Mus musculus. Nature of the assay: In vivo evaluation of 30 day survival against P388 lymphocytic leukemia in CD2F1 male mice at dose 6 mg/kg; out of 6 mice. In kind it is functional. The procedure, abridged: as §2
Assay [14] has as its system Mus musculus. Nature of the assay: In vivo evaluation of percent increase in life span (ILS) against P388 lymphocytic leukemia in infected CD2F1 male mice and at 6 dose mg/kg. In kind it is functional. In outline: as §5
Assay [15] concerns Mus musculus. Put plainly: In vivo evaluation of percent increase in life span (ILS) against P388 lymphocytic leukemia in infected CD2F1 male mice and at 12 dose mg/kg. The class given is functional. The procedure, abridged:
as §5

Assay [16] concerns Mus musculus. Nature of the assay: In vivo evaluation of 30 day survival against P388 lymphocytic leukemia in CD2F1 male mice at dose 12 mg/kg; out of 6 mice. In kind it is functional. The procedure, abridged: as §2
In assay [17] the test system is Mus musculus. Nature of the assay: In vivo evaluation of percent increase in life span (ILS) against P388 lymphocytic leukemia in infected CD2F1 male mice and at 30 dose mg/kg. The class given is functional. The procedure, abridged:
as §5

In assay [18] the test system is Mus musculus. Put plainly: In vivo evaluation of 30 day survival against P388 lymphocytic leukemia in CD2F1 male mice at dose 30 mg/kg; out of 6 mice. In kind it is functional. The procedure, abridged:
as §2

For assay [19], the system named is Mus musculus. The assay is described as §7. The class given is functional. The procedure, abridged:
as §2
This is another data set of the same source.

Assay [20] has as its system Mus musculus. Put plainly: In vivo evaluation of percent increase in life span (ILS) against P388 lymphocytic leukemia in infected CD2F1 male mice and at dose mg/kg. In kind it is functional. The procedure, abridged:
as §5

Assay [21] deals with Mus musculus. Put plainly: In vivo evaluation of 30 day survival against P388 lymphocytic leukemia in CD2F1 male mice at dose 10 mg/kg; out of 6 mice. In kind it is functional. The procedure, abridged: as §2
The subject of assay [22] is Mus musculus. Nature of the assay: In vivo evaluation of percent increase in life span (ILS) against P388 lymphocytic leukemia in infected CD2F1 male mice and at 25 dose mg/kg. The class given is functional. In outline: as §5
Assay [23] deals with Mus musculus. Put plainly: In vivo evaluation of 30 day survival against P388 lymphocytic leukemia in CD2F1 male mice at dose 25 mg/kg; out of 6 mice. In kind it is functional. The procedure, abridged: as §2
For assay [24], the system named is Mus musculus. Put plainly: In vivo evaluation of percent increase in life span (ILS) against P388 lymphocytic leukemia in infected CD2F1 male mice and at dose. The class given is functional. In outline:
as §5

Assay [25] deals with Mus musculus. Nature of the assay: In vivo evaluation of percent increase in life span (ILS) against P388 lymphocytic leukemia in infected CD2F1 male mice and at 3 dose mg/kg. The class given is functional. The procedure, abridged:
as §5

In assay [26] the test system is Mus musculus. Put plainly: In vivo evaluation of 30 day survival against P388 lymphocytic leukemia in CD2F1 male mice at dose mg/kg; out of 6 mice. In kind it is functional. The procedure, abridged: as §2
The subject of assay [27] is Mus musculus. Put plainly: (§8) In vivo evaluation of 30 day survival against P388 lymphocytic leukemia in CD2F1 male mice at dose 40 mg/kg; out of 6 mice. The class given is functional. The procedure, abridged:
as §2

Assay [28] relates to Mus musculus. Nature of the assay: In vivo evaluation of percent increase in life span (ILS) against P388 lymphocytic leukemia in infected CD2F1 male mice and at 40 dose mg/kg. In kind it is functional. In outline: as §5
In assay [29] the test system is Mus musculus. The description is as §8. The class given is functional, organism-based. More on the design: dose 40 mg/kg. In outline:
as §2

For assay [30], the system named is Mus musculus. The description is as §1. In kind it is functional, organism-based. More on the design: dose 160 mg/kg. In outline: as §2
Assay [31] concerns Mus musculus. Described as §3. In kind it is functional, organism-based. More on the design: dose 80 mg/kg. In outline:
as §2

Assay [32] relates to Mus musculus. The description is as §4. In kind it is functional, organism-based. The procedure, abridged:
as §5

Where “and” joins values, the source holds several entries; their conditions need not be identical. Equal values may be shown once.

As for `CC1(C)CC(OP(=S)(NCCCl)NCCCl)CC(C)(C)N1O`, the “30 day survival / total” value in assay [1] and in [2] was 0 each time. Also, the ILS is 15% in assay [3] and 33% in assay [4].
On to `CC1(C)CC(OP(=S)(N2CC2)N2CC2)CC(C)(C)N1O`, for which the “30 day survival / total” value in assay [5], in [6] and in assay [7] was 0 throughout.
On to `CN(C1CC(C)(C)N([O])C(C)(C)C1)P(=S)(NCCCl)N1CC1` (centres undefined), for which the 30 day survival / total in assay [8] and in assay [9] was 0 each time. Also, the values for the ILS in assay [10] and in [11] were 20% and 13%, respectively.
Turning to `CN(C1CC(C)(C)N(O)C(C)(C)C1)P(=S)(N1CC1)N1CC1`, the “30 day survival / total” value in assay [5] and in assay [6] was 0 throughout. In assay [12], the ILS is reported as 4%.
Turning to `CC1(C)CC(OP(=S)(N2CC2)N2CC2)CC(C)(C)N1[O]`, the 30 day survival / total in assay [5] stood at 0; in [13], 0; in assay [16], 1. For the same compound, the ILS in assay [14] is reported as 45%; in [15], 103%; in assay [10] it was -8%.
`CC1(C)CC(OC(=O)NP(=O)(N2CC2)N2CC2)CC(C)(C)N1O`: the “30 day survival / total” value in assay [5] and in assay [18] was 0 in each case. The values for the ILS in [17] and in assay [10] were 48% and 25%, respectively.
On to `CN(C1CC(C)(C)N([O])C(C)(C)C1)P(=S)(N1CC1)N1CC1`, for which the 30 day survival / total in assay [8] and in assay [19] was 0 in each case. Also, the ILS in [20] is 27% and 16%.
As for `CC1(C)CC(OC(=O)NP(=O)(N2CC2)N2CC2)CC(C)(C)N1[O]`, the ILS is 81% in assay [17] and 42% in assay [10].
Turning to `CC1(C)CC(NP(=S)(N2CC2)N2CC2)CC(C)(C)N1O`, the “30 day survival / total” value in [21] and in [5] was 0 in each case. For the same compound, the ILS in assay [10] was 34%; in [11] it was 25%.
Consider `CC1(C)CC(OP(=O)(N2CC2)N2CC2)CC(C)(C)N1[O]`, for which the 30 day survival / total in assay [8] and in [21] was 0 each time. For the same compound, the ILS in assay [10] was found to be 5%; in [11] it was 29%.
`CC1(C)CC(NP(=S)(N2CC2)N2CC2)CC(C)(C)N1[O]`: the “30 day survival / total” value in assay [21], in assay [23] and in [6] was 0 in each case. Moreover, the results for the ILS in assay [22], in [12] and in assay [11] were 96%, 52% and 34%, respectively.
Regarding `CN(C1CC(C)(C)NC(C)(C)C1)P(=S)(N1CC1)N1CC1`, the “30 day survival / total” value in assay [21] and in assay [5] was 0 in each case. The ILS in assay [10] is reported as 33%; in [11], 20%.
With `CC1(C)CC(OP(=O)(N2CC2)N2CC2)CC(C)(C)N1O`, the “30 day survival / total” value in assay [21] and in assay [5] was 0 in each case. Besides, the ILS in [24] is -2% and 23%.
Regarding `S=P(N1CC1)(N1CC1)N1CC1` [THIOTEPA], the ILS turned out to be 83% in assay [25] and 141% in assay [14]. The “30 day survival / total” value in [26] turned out to be 0.
Turning to `CC1(C)CC(NP(=S)(N2CC2)N2CC2)CC(C)(C)N1`, the “30 day survival / total” value in [27] and in [18] was 0 in each case. Moreover, the ILS in assay [17] is on record as 41%; in assay [28], 88%.
Regarding `CC1(C)CC(OP(=S)(NCCCl)NCCCl)CC(C)(C)N1[O]`, the 30 day survival / total in assay [19], in [29], in assay [30] and in [31] was 0 throughout. The ILS in assay [28] was 17% and 13%; in [4] it was 44%; in assay [32], 30%.

These data come from ChEMBL document CHEMBL1122745, “In the search for new anticancer drugs. 9. Synthesis and anticancer activity of spin-labeled analogues of N,N:N',N':N",N"-Tri-1,2-ethanediylphosphoric triamide and N,N:N',N':N",N"-tri-1,2-ethanediylphosphorothioic triamide” (1984).
